Experiments:
MS2 coat protein [1] = experiment: apparent Kd, MS2 coat protein; higher = weaker binding; RNA-MaP array
How it was run: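 Apparent Kd was taken as the median of binding curves fitted cluster by cluster. The designed RNAs were made by transcription of sequenced DNA templates on an Illumina sequencing chip and exposed to fluorescently labeled MS2 coat protein (1.5 nM to 3 μM) at room temperature, with or without input ligand, for 0.8–1.5 h at the lowest and 10–20 min at the highest concentrations. Any design measured on fewer than 10 clusters was left out.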

MS2 coat protein [2] = experiment: apparent Kd, MS2 coat protein; higher = weaker binding; RNA-MaP array; FMN 200 µM where present
How it was run: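 Green signal from SNAP-549-labelled MS2 coat protein was normalised to red-channel RNA signal and to the median Fmax of control clusters. The protein was titrated from 0.7 or 1.5 nM, doubling to 3 µM, without and then with constant ligand, over designs transcribed by stalled E. coli RNA polymerase on Illumina sequencing-chip clusters, in 100 mM Tris-HCl pH 7.5, 80 mM KCl, 4 mM MgCl2, BSA, DTT, yeast tRNA and Tween-20. The apparent Kd is the median of filtered per-cluster binding-curve fits.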

[3] = designed as: OFF switch for flavin mononucleotide, no ligand
[4] = ligand present: flavin mononucleotide, designed as: OFF switch for flavin mononucleotide
[5] = designed as: ON switch for flavin mononucleotide, no ligand
[6] = ligand present: flavin mononucleotide, designed as: ON switch for flavin mononucleotide
[7] = designed as: OFF switch for theophylline, no ligand
[8] = ligand present: theophylline, designed as: OFF switch for theophylline

GCAUUAGGGUAAGGAUAUUGAAUUAAACAUGGCAAAGUAAUUUUUGACAUGAGGAUCACCCAUGUCAAGAAGGUACUCAUUCAU
apparent Kd (MS2 coat protein [1]; [3]): 6.08 nM
apparent Kd (MS2 coat protein [1]; [4]): 5.74 nM

GGGCGACUAGGAUAUACAGGAAGUUAAUGAGUGUCAAAGAAACAUGAGGAUCACCCAUGUAGAAGGAGUGCUAU
apparent Kd (MS2 coat protein [1]; [3]): 11.2 nM
apparent Kd (MS2 coat protein [1]; [4]): 12.6 nM

GAUCGUUGGGAGGAUAUCCGCAAGUCCAGGGAGGGAGAAGGCCCAACAUGAGGAUCACCCAUGUAGAAGCGCAU
apparent Kd (MS2 coat protein [1]; [3]): 51 nM
apparent Kd (MS2 coat protein [1]; [4]): 77.6 nM

AGCCUGGAAGCAGGAUAUGGGAUACAUGAGGAUCACCCAUGUAAGAUAAUAGGGCAACGAAGAAGCCAGAAGGGCUCGAGGUAA
apparent Kd (MS2 coat protein [1]; [5]): 16.2 nM
apparent Kd (MS2 coat protein [1]; [6]): 13.1 nM

CUUCUGAAAGCAAUGGGAUCUGUUAUUGAUACCAGCAUCUGAUUUUGCCCUUGGCAGCAAGAAACAUGAGGAUCACCCAUGUGGC
apparent Kd (MS2 coat protein [1]; [7]): 19.5 nM
apparent Kd (MS2 coat protein [1]; [8]): 61.2 nM

UCAACAUGAGGAUCACCCAUGUCAUCGGCGUUCUCAGACACUAGAAGGAACAGGCGUAUCUGCGGUUAGGAUAUAGACACACAU
apparent Kd (MS2 coat protein [1]; [3]): 31.3 nM
apparent Kd (MS2 coat protein [1]; [4]): 31 nM

CCACUACAUGAGGAUCACCCAUGUCAGGAUAUCAACCACGCCUCUCCUUGGACGUAGAUGAGAAGGGACGUGGG
apparent Kd (MS2 coat protein [1]; [3]): 16.7 nM
apparent Kd (MS2 coat protein [1]; [4]): 28.2 nM

GAUCUGUGAGGAUAUUGUUAGAGCAUUCAACCAUCGAAUGCCAAGAAGGCACAUGAGGAUCACCCAUGUAGACA
apparent Kd (MS2 coat protein [1]; [3]): 7.9 nM
apparent Kd (MS2 coat protein [1]; [4]): 10.4 nM

UAAUACCAUACAGGAUAUACUUAGCCCAAAACAUGAGGAUCACCCAUGUAUUGGAGUCCUCGGCGGUAGAAGGGUACAGAAAGA
apparent Kd (MS2 coat protein [1]; [3]): 19.5 nM
apparent Kd (MS2 coat protein [1]; [4]): 16.4 nM

AGUGGGUAUGGGCAGGAUAUACGUCGGGCGACAUGAGGAUCACCCAUGUUGGGCGGUGAAGUUGAGUAGAAGGGCCUCCGCCCGAA
apparent Kd (MS2 coat protein [1]; [5]): 54.6 nM
apparent Kd (MS2 coat protein [1]; [6]): 12.1 nM

AAUAUUAACGUCAGGAUAUGCCAUUCCCGUUGGCGGCAGAAGGGACAUGAGGAUCACCCAUGUGAAAACGUCAC
apparent Kd (MS2 coat protein [1]; [3]): 16.9 nM
apparent Kd (MS2 coat protein [1]; [4]): 25.6 nM

ACCGAGGCAAUGGAUACCAGUGCGCCACAAUCGUGCUUCAACAUGAGGAUCACCCAUGUGCACCCUUGGCAGCCAACGGGCUCAU
apparent Kd (MS2 coat protein [1]; [7]): 21.9 nM
apparent Kd (MS2 coat protein [1]; [8]): 19.9 nM

UACUCAAGAGUAAGGAUAUAGAACCAAAUAGCGGACUAGAAGGUACAUGAGGAUCACCCAUGUCAAAGACAGAA
apparent Kd (MS2 coat protein [1]; [3]): 7.44 nM
apparent Kd (MS2 coat protein [1]; [4]): 7.19 nM

GCCCGUUAUUAGAAGGGUAUUCGGAUAUGCAUUCCUUACAUGAGGAUCACCCAUGUACCGCGAGUACAGGAUAUAAAACCGCCA
apparent Kd (MS2 coat protein [1]; [3]): 75.2 nM
apparent Kd (MS2 coat protein [1]; [4]): 69.7 nM

GCCUGACCCAUAGGAUAUCGCGUAGCUGCCGGCUACGACACAUGAGGAUCACCCAUGUAUCAAAUCGAGAAGGAUGAUCUGCAA
apparent Kd (MS2 coat protein [1]; [5]): 272 nM
apparent Kd (MS2 coat protein [1]; [6]): 168 nM

UCCACGGACCAAGGAUAUCCACAGUGAACCAGAGGAGAAGGUGGGAAUUACAUGAGGAUCACCCAUGUACGGGAUCUCCUGUAU
apparent Kd (MS2 coat protein [1]; [5]): 47.5 nM
apparent Kd (MS2 coat protein [1]; [6]): 41.7 nM

UACAUGAGGAUCACCCAUGUGUGUAGCUAUUACUGUUACAUCUAGGAUAUGUCGGGAACUCAACAACAGAAGGAGAUAGAAGGA
apparent Kd (MS2 coat protein [1]; [5]): 48.8 nM
apparent Kd (MS2 coat protein [1]; [6]): 33.8 nM

CUCCUACAUGAGGAUCACCCAUGUGAGGAUAUCUCCCAGUGGGAAUAGUUUCCAUGGAAGAGAAGGCACAGUGA
apparent Kd (MS2 coat protein [1]; [3]): 24.4 nM
apparent Kd (MS2 coat protein [1]; [4]): 30.9 nM

GUCCAACAUGAGGAUCACCCAUGUCAGGAUAUACCGGGCGAAAGAAAGGCCCAUAAGGGUAGAAGGGACGGUGU
apparent Kd (MS2 coat protein [2]; [3]): 15.8 nM
apparent Kd (MS2 coat protein [2]; [4]): 21 nM

AAAUUGUCAGGAUAUCCAACUAUACGAAAUAUAUAUACACAGGAGAAGGGACAUGAGGAUCACCCAUGUUUGAA
apparent Kd (MS2 coat protein [2]; [3]): 24.6 nM
apparent Kd (MS2 coat protein [2]; [4]): 19.1 nM

UAUAUAUAGUAAGGAUAUGUAUUAAUUCUAUAAACAGAAGGUACUGACAUGAGGAUCACCCAUGUUUUAGUGUGGGCAUGUAGA
apparent Kd (MS2 coat protein [2]; [3]): 49.3 nM
apparent Kd (MS2 coat protein [2]; [4]): 56 nM

UUGGCCGUCGUAGGAUAUGUAGGAUAUUCCUACAUGAGGAUCACCCAUGUUGACAUGGAAGAAGGACAGAAGGACGAUGUCCAU
apparent Kd (MS2 coat protein [2]; [5]): 365 nM
apparent Kd (MS2 coat protein [2]; [6]): 4.87 nM

CAGAGGAUGUAAGGAUAUCGUCAGGAUAACUGACGAGAAGGUACAUGAGGAUCACCCAUGUAACUCUAAUAAUAAUAACCUCUG
apparent Kd (MS2 coat protein [2]; [3]): 11.7 nM
apparent Kd (MS2 coat protein [2]; [4]): 17.3 nM

GCCUCAUAGUAGAAGGGACUUCGGCUGUUAAGCAUCAUCUCCAUAUCACAUGAGGAUCACCCAUGUCAGGAUAUACUAAGAGGC
apparent Kd (MS2 coat protein [2]; [3]): 6.95 nM
apparent Kd (MS2 coat protein [2]; [4]): 14.4 nM

GAUUACAUCACAGGAUAUAGAAUAAAACAGAUUUUAGAAGGGUGAGCCUCGUCGACCGCGACAUGAGGAUCACCCAUGUUGUGU
apparent Kd (MS2 coat protein [2]; [5]): 18.4 nM
apparent Kd (MS2 coat protein [2]; [6]): 35.7 nM

GUUGAGCGUGCUACGCAAAAUAACGCAGAAGGCCAACAUGAGGAUCACCCAUGUAAACGAAAGAUGGAGGAUAUGCGGUUUGGC
apparent Kd (MS2 coat protein [2]; [5]): 50.4 nM
apparent Kd (MS2 coat protein [2]; [6]): 6.81 nM

Reference: the EternaBench riboswitch data
